Measurements gathered from unrelated publications.
Compare with care: the assays were run in different laboratories.
Target: Tyrosine-protein kinase SYK (SYK, Homo sapiens, UniProt P43405)

| SMILES | assay | conditions | remaining binding [%] |
| --- | --- | --- | --- |
| CO[C@H]1CC[C@H](CNc2ccc(S(=O)(=O)NC(=O)c3ccc(N4CCN(CC5=C(c6ccc(Cl)cc6)CC(C)(C)CC5)CC4)cc3Oc3cnc4[nH]ccc4c3)cc2[N+](=O)[O-])CC1 | cell-free assay, competition with immobilised ligand | 1 µM | 62 |
| O=C(c1ccc(Nc2ncc(Cl)c(-c3cc4ccccc4s3)n2)cc1)N1CCC(N2CCCC2)CC1 | binding, competition with immobilised ligand | 1 µM | 8.6 |
| COc1ncc2cc3ccccc3nc2c1C#N | cell-free assay, competition with immobilised ligand | 5 µM | 98 |
| COc1cnc(Nc2cccc(S(N)(=O)=O)c2)nc1N1CCN(c2ccccc2)C(=O)C1 | binding, competition with immobilised ligand | 1 µM | 100 |
| CN(CCCC(F)(F)F)c1nccc(-c2cnn3ncccc23)n1 | binding | 1 µM | 76 |
| C[C@@H]1CN(c2cc(-c3n[nH]c4ccc(OC5(C)CC5)cc34)ncn2)C[C@H](C)O1 | cell-free assay, competition with immobilised ligand | 0.1 µM | 96 |
| N[C@@H]1CCN(c2nccc(-c3cnn4ncccc34)n2)C1 | binding | 1 µM | 100 |
| CNC(=O)[C@@H]1CC[C@@H](n2c(-c3ccc4cnccc4c3)nc3ccc(C(=O)NCc4cccc(C(N)=O)c4)cc32)C1 | binding, competition with immobilised ligand | 1 µM | 99 |
| O=C(Nc1c[nH]nc1C(=O)NC1CCNCC1)c1cc(F)cc(F)c1 | binding, competition with immobilised ligand | 1 µM | 100 |
| C[C@@H]1CCN(c2nccc(-c3cnn4ncccc34)n2)C1 | binding | 1 µM | 84 |
| O=C(c1ccc(Nc2nccc(-c3cc4ccccc4s3)n2)cc1)N1CCC(N2CCCC2)CC1 | binding, competition with immobilised ligand | 1 µM | 31 |
| O=c1nc(-c2ccccn2)sc2ccccc12 | cell-free assay, competition with immobilised ligand | 1 µM | 97 |
| Cc1cnn2ncc(-c3ccnc(N(C)C)n3)c2c1 | binding | 1 µM | 100 |
| N#CC1(c2ccccn2)CCN(Cc2cc(C(=O)N3CCCC3)c(=O)n3ccccc23)CC1 | cell-free assay, competition with immobilised ligand | 1 µM | 92 |
| Cc1cnc(Nc2ccc(C(=O)N3CCC(N4CCCC4)CC3)cc2)nc1-c1cc2ccccc2s1 | binding, competition with immobilised ligand | 1 µM | 7.7 |
| Nc1ncc2c(n1)-c1c([nH]c3ccc(C#CC4CC4)cc13)CCCC2 | binding, competition with immobilised ligand | 1 µM | 100 |
| c1cnn2ncc(-c3ccnc(N4CCC45COC5)n3)c2c1 | binding | 1 µM | 99 |
| CCc1ccccc1C(=O)Nc1n[nH]c2c(C)c(F)c(C3C(C#N)=C(C)N(C)C(C)=C3C#N)cc12 | cell-free assay, competition with immobilised ligand | 1 µM | 100 |
| CN(c1nccc(-c2cnn3ncccc23)n1)C1CC1 | binding | 1 µM | 100 |
| CCC(=O)N[C@H]1CC[C@@H](C(=O)N(C)c2ccc(-c3nc4ccccc4o3)cc2)C1 | cell-free assay, competition with immobilised ligand | 1 µM | 100 |
